# Source: paper PMC9436332 (Proceedings of the National Academy of Sciences of the …, 2022)
# Entries after “also recorded” stand apart in the source; their conditions may differ.
# Columns and labels:
# [1] = test system: quantified cysteines in the human proteome (22Rv1 cells); test: Cysteine-directed MS-ABPP; format: binding; details: 20 µM, 3 h, in situ; 22Rv1 and Ramos
# Summary of the method: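 22Rv1 cells were plated at 15 million cells per 15-cm dish and treated the next day. Ramos cells were adjusted to 3 × 10⁶ cells/mL and rested 30 min before treatment. Cells got 20 μM test compound in situ for 3 h, then were washed in cold DPBS and frozen. Cells were probe-sonicated in cold PBS, and 2 mg/mL lysate was labelled with IA-DTB (10 mM DMSO stock) for 1 h at room temperature in the dark. Cysteines were quantified by LC-MS/MS/MS against DMSO.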
# [2] = test system: mouse DRG neurons; test: Vacor-induced neurite degeneration in mouse DRG neurons; format: cell-based; details: for Degeneration Index (%): +50 μM Vacor alone
# [3] = test system: rat DRG neurons; format: cell-based; details: 48 h
# [4] = test system: SARM1-C311A; test: Gel-ABPP, in situ, SARM1-C311A mutant expressed in HEK293T cells; format: binding, human; details: 20 µM, 1 h
# Summary of the method: (§1)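 N-terminally FLAG-tagged human SARM1 (WT or C311A) was transiently expressed in HEK293T cells and treated 48 h post-transfection. Cells got either alkyne probe alone (20 μM, 1 h, in situ) or 3 h compound pretreatment followed by probe. Lysates (ice-cold DPBS with protease inhibitors, 1.0 mg/mL) underwent 1 h CuAAC with rhodamine-azide/TCEP/TBTA/CuSO₄. Analysis was SDS-PAGE in-gel fluorescence with background-subtracted band intensities; IC₅₀ by four-parameter fit; three independent experiments.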
# [5] = test system: WT-SARM1; test: Gel-ABPP, in situ, WT-SARM1 recombinantly expressed in HEK293T cells; format: binding, human; details: 1 h
# Summary of the method: as §1
# [6] = test system: WT-SARM1; test: Gel-ABPP, in vitro treatment, WT-SARM1 recombinantly expressed in HEK293T cells; format: binding, human; details: 1 h; for effect of metabolite on MY-13B engagement of SARM1: 0.125-1 mM, MY-13B 20 µM
# [7] = test system: mouse SARM1; test: Gel-ABPP, in situ, mouse SARM1 recombinantly expressed in HEK293T cells; format: binding; details: 20 µM, 1 h, compared with human SARM1
# [8] = test system: SARM1; details: cited from earlier work
# [9] = molecular target: T1, endogenous SARM1 (Homo sapiens, UniProt Q6SZW1); format: cell-based; details: SH-SY5Y cells, vacor 50 µM, 0-8 h
# T1 sequence (Q6SZW1 28-724): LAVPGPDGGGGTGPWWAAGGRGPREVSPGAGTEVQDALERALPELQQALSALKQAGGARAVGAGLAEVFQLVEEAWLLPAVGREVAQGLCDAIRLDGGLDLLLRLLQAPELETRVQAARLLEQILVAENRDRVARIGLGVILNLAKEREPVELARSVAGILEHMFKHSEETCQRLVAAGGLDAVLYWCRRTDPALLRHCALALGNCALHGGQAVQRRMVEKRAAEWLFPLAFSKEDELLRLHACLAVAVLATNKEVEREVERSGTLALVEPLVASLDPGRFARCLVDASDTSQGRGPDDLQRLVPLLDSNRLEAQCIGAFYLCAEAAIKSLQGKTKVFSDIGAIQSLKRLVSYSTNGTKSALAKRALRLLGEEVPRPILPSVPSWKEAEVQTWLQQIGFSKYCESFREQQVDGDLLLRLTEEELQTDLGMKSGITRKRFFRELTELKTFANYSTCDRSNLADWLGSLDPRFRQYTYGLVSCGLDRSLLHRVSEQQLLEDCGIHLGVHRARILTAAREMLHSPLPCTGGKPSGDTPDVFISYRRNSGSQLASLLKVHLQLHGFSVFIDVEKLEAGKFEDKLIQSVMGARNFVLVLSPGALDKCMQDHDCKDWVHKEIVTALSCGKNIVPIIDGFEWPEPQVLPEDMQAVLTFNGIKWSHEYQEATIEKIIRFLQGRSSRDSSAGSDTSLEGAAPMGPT
# Summary of the method: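 SH-SY5Y cells were pretreated in situ with compound for 3 h (0.1% DMSO), then given 50 μM vacor for 4 h. Pellets were resuspended in DPBS and quenched with cold methanol:acetonitrile (1:1) containing 100 pmol 8-Br-cADPR internal standard. Extraction used three freeze/sonication cycles, −20 °C for 1 h, centrifugation, drying and resuspension. cADPR was measured by LC-MS/MS, normalized to total protein; mean ± SEM of three independent experiments.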
smiles,measurement,setting,value
C=CC(=O)N1[C@@H](c2ccc3c(c2)OCO3)c2[nH]c3ccccc3c2C[C@H]1C(=O)NC [MY-9A],off-target cysteines also engaged by the SARM1-inactive enantiomers,[1],"DCTN4_C258, KEAP1_C151, PTGES2_C110, and UBR1_C1603"
same,blockade of vacor-induced neurite degeneration,"[2]; 1–20 µM, vacor 50 µM, over 48 h",ineffective
same,prevention of vincristine-induced neurite degeneration,[3]; 40 nM vincristine,weak activity
C#CCNC(=O)[C@@H]1Cc2c([nH]c3ccccc23)[C@H](c2ccc3c(c2)OCO3)N1C(=O)C=C [MY-13A],reactivity of alkyne probe with SARM1-C311A (gel-ABPP),[4],very low reactivity
C#CCNC(=O)[C@H]1Cc2c([nH]c3ccccc23)[C@@H](c2ccc3c(c2)OCO3)N1C(=O)C=C [MY-13B],reactivity of alkyne probe with WT-SARM1 (gel-ABPP),[5]; 20 µM,reacted strongly
same,reactivity of alkyne probe with SARM1-C311A (gel-ABPP),[4],very low reactivity
same,reactivity of alkyne probe with SARM1 in vitro,[6]; 20 µM,stereoselective reactivity; also recorded: maintained stereoselective engagement
same,labeling of recombinant mouse SARM1 by alkyne probe,[7],lower extent of labeling
"NC(=O)c1ccc[n+]([C@@H]2O[C@H](COP(=O)([O-])OP(=O)(O)OC[C@H]3O[C@@H](n4cnc5c(N)ncnc54)[C@H](O)[C@@H]3O)[C@@H](O)[C@H]2O)c1 [NAD^+, nicotinamide adenine dinucleotide, reference compound]",effect of metabolite on MY-13B engagement of SARM1,[6],neither metabolite affected MY-13B engagement
"NC(=O)c1ccc[n+]([C@@H]2O[C@H](COP(=O)([O-])O)[C@@H](O)[C@H]2O)c1 [NMN, nicotinamide mononucleotide, reference compound]",effect of metabolite on MY-13B engagement of SARM1,[6],neither metabolite affected MY-13B engagement
"COC(=O)c1c(C)nc(C)c(C(=O)OCC(C)C)c1-c1ccccc1N=O [dHNN, dehydronitrosonisoldipine, reference compound]",engagement of SARM1_C311 (effect on MY-13B reactivity),"[5]; 5–50 µM, 3 h pretreatment, MY-13B 20 µM",did not observe substantial alterations in MY-13B reactivity
same,effect of C311 mutagenesis on inhibitory activity,[8],only modestly impaired (∼twofold)
O=C(NCc1cccnc1)Nc1ccc([N+](=O)[O-])cc1 [vacor],induction of cADPR production,[9],"robust, time-dependent production of cADPR"
same,Degeneration Index (%),[2]; 8 h,~60%
same,Degeneration Index (%),[2]; 24 h,full degeneration
"CC[C@]1(O)C[C@H]2CN(CCc3c([nH]c4ccccc34)[C@@](C(=O)OC)(c3cc4c(cc3OC)N(C=O)[C@H]3[C@@](O)(C(=O)OC)[C@H](OC(C)=O)[C@]5(CC)C=CCN6CC[C@]43[C@@H]65)C2)C1 [vincristine, reference compound]",induction of neurite degeneration,[3]; vincristine 40 nM,robust neurite degeneration
